Measured values of several laboratories.
Target: Serine/threonine-protein kinase MARK1 (MARK1, Homo sapiens, UniProt Q9P0L2)
Observed: enzyme activity
Action: inhibitor

Cn1c(=O)n(-c2ccc(C(C)(C)C#N)cc2)c2c3cc(-c4cnc5ccccc5c4)ccc3ncc21  remaining activity (10 µM): 97%
Cc1ccc(C(=O)Nc2ccc(CN3CCN(C)CC3)c(C(F)(F)F)c2)cc1C#Cc1cnc2cccnn12  remaining activity (23.5 nM): 100%
NS(=O)(=O)c1ccc(CNc2nc(Nc3cccc(CN4CCOCC4)c3)ncc2C2CC2)cc1  remaining activity (radiometric; 1 µM): 100%
CC(C)(O)[C@H]1CC[C@H](Nc2ccc3ncc(-c4cccc(C(F)(F)F)c4)n3n2)CC1  remaining activity (1 µM): 102%
NS(=O)(=O)c1ccc(CNc2nc(Nc3cccc(CN4CCOCC4)c3)ncc2Br)cc1  remaining activity (radiometric; 1 µM): 66%
Cc1cnc(NC2CCOCC2)nc1-n1cnc(C(=O)NC(CN)c2cc(F)cc(Cl)c2)c1 (stereo not shown)  remaining activity (radiometric; 1 µM): 43%
CCCOc1ccc(OC)c(F)c1C(=O)c1ccc(C(=O)N[C@@H]2CNC[C@H]2NC(=O)c2ccc3[nH]ncc3c2)cc1  remaining activity (10 µM): 21%
Cc1nn(CC(F)(F)F)cc1Nc1nccc(NCCc2cnc[nH]2)n1  remaining activity (radiometric; 1 µM): 109%
Oc1cccc(-c2nc(N3CCOCC3)c3oc4ncccc4c3n2)c1  remaining activity (10 µM): 91%
c1cc(CN2CCOCC2)cc(Nc2ncc(C3CC3)c(NCCc3c[nH]cn3)n2)c1  remaining activity (radiometric; 1 µM): 1%
COc1cc(Cl)c(C(=O)N[C@@H](CN[C@H]2CC[C@@H](N)CC2)Cc2ccc(C#N)cc2)cc1-c1ccc(CN[C@H](C)c2ccc(C)cc2)o1  remaining activity (1 µM): 148%
CC(C)(C)c1nc(-c2cccc(NS(=O)(=O)c3c(F)cccc3F)c2F)c(-c2ccnc(N)n2)s1  remaining activity (radiometric; 1 µM): 90%
O=C(NCCCNc1nc(Nc2cccc(NC(=O)N3CCCC3)c2)ncc1Br)C1CCC1  remaining activity (radiometric; 1 µM): -6%
O=C(Nc1cnn(-c2csc(C(=O)NC3COC3)c2)c1)Nc1ccccc1Cl  remaining activity (5 µM): 96.3%
COc1cc(Nc2cnc(C#N)c(O[C@H](C)CN(C)C)n2)ncc1-c1cnn(C)c1  remaining activity (radiometric; 10 µM): 80%
O=C(Nc1cnn(-c2csc(C(=O)NC3COC3)c2)c1)Nc1c(F)cccc1Cl  remaining activity (5 µM): 108%
CCN(CC)c1ccc(C2=NNC(=O)CC2C)cc1[N+](=O)[O-] (stereo not shown)  remaining activity (10 µM): 102%
NS(=O)(=O)c1ccc(CNc2ccnc(Nc3cccc(NC(=O)N4CCCC4)c3)n2)cc1  remaining activity (radiometric; 1 µM): 104%
CC(C)(C)c1nc2c(s1)c1nc(N)ncc1c1ccc(NS(=O)(=O)c3c(F)cccc3F)c(F)c12  remaining activity (radiometric; 1 µM): 90%
